# Screening data as filed in PubChem BioAssay.
# Most compounds without a hit are left out; they make up all but 5.1% or so of the library.
# NF-kB expr up = NF-kB expression increase, human neuronal cells; NF-kB reporter expression; stronger effect = higher value; fold change at 12.5 µM; 190,000 compounds, 1.6% hits; in the data active = fold change above about 3.3
# STAT1 blocker = reduces IFN-gamma driven STAT1 reporter signal. inhibition, % at 5.5 µM. 200,000 compounds, 0.35% hits. NIH 3T3 STAT1-luciferase reporter, luminescence. AID 920;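 active = inhibition above a set limit, the mean inhibition across all tested compounds plus 3 SD, cut at about 34% in these data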;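 note: 0% = IFN-gamma with DMSO and 100% = IFN-gamma with 300 µM nifuroxazide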
# APP 5'UTR act = activates APP 5'UTR luciferase reporter; SH-SY5Y APP 5'UTR luciferase reporter, luminescence; zero percent = DMSO vehicle wells; activation, % at 2 µM; 190,000 compounds, 1% hits;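 active = activation above a set limit, based on mean plus 3 SD of controls, cut at about 140% in these data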
# STAT3 blocker = inhibitors of IL-6 induced STAT3 signaling. inhibition, % at 5.5 µM. U3A cells, IL-6 STAT3-luciferase reporter, luminescence; host cell line lacks STAT1. AID 862. 190,000 compounds, 0.89% hits;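 active = inhibition above the mean inhibition across all screened compounds plus 3 SD, cut at about 44% in these data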;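 note: 0% = DMSO only wells and 100% = 100 µM nifuroxazide control wells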
# STAT1 act = activators of IFN-gamma induced STAT1 signaling; NIH 3T3 STAT1-luciferase reporter, luminescence; 100% = IFN-gamma alone, no compound; activation (% of control), % at 5.5 µM; 200,000 compounds, 2.6% hits; AID 932;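 active = activation above the screen-wide mean activation plus 3 SD, cut at about 130% in these data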;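 note: raw ratio to IFN-gamma control signal so 100% means no change and 0% no light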
# STAT3 act = STAT3 signaling activation. U3A cells, IL-6 STAT3-luciferase reporter, luminescence; 100% = signal with IL-6 EC80 alone. activation (% of control), % at 5.6 µM. 190,000 compounds, 0.91% hits. AID 871;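 active = activation above the screen-wide mean of compound activation plus 3 SD, cut at about 130% in these data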;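 note: 0% = background luminescence of wells with medium and substrate only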
#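 Material: human U3A cells carrying STAT3-luciferase construct. Measured by: reporter luminescence signal. Timing: compound 1 h, then IL-6 6 h at 37 °C.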
# STAT1 act conf = STAT1 activation, confirmation assay. shares compounds with STAT1 act. NIH 3T3 STAT1-luciferase reporter, IFN-gamma potentiation, luminescence; 100% = IFN-gamma EC80 alone, no compound. activation (% of control), % at 5.7 µM. 1,200 compounds, 97% hits. AID 1262;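 active = activation above a set limit carried over from the earlier primary STAT1 screen, cut at about 140% in these data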;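 note: simple ratio to median IFN-gamma plus DMSO wells so 0% means no light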
# NFkB act STAT1ct = NF-kappaB activation in STAT1 activator counter-screen. shares compounds with STAT1 act. HEK293T NF-kB luciferase reporter, TNF-alpha stimulated, luminescence; 100% = TNF-alpha with vehicle only. activation (% of control), % at 5.7 µM. 1,200 compounds, 43% hits. AID 1306;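 active = activation above the mean of solvent-only control wells plus 3 SD, set per campaign, cut at about 130% in these data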;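 note: TNF-alpha given at a submaximal dose yielding about 80% of full reporter signal; values are well signal over median control so 100% means no change and 0% no light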
# STAT3 act 2 = human STAT3 activation in STAT1 activator counter-screen. shares compounds with STAT1 act. U3A cells STAT3-luciferase reporter, IL-6, luminescence; cells lack STAT1; 100 = IL-6 alone, no compound effect. activation (% of control), % at 5.7 µM. 1,200 compounds, 46% hits. AID 1316;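 active = activation above the solvent-only control well mean plus 3 SD, set per plate batch, cut at about 110% in these data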;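 note: 0% = no luminescence and 100% = median IL-6 plus DMSO wells; higher means more STAT3 reporter activation so hits are non-selective activators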
# Active calls of the source: *; nt = no result shown.
SMILES,NF-kB expr up,STAT1 blocker,APP 5'UTR act,STAT3 blocker,STAT1 act,STAT3 act,STAT1 act conf,NFkB act STAT1ct,STAT3 act 2
CC(=O)c1ccc(NC(=O)c2ccc(NC(=O)CCS(=O)(=O)c3cccs3)cc2)cc1,1.1,-64,-10,-11,157*,116,169*,121,113*
COc1ccc(-c2csc(Nc3ncccc3C)n2)cc1,12*,-89,154*,-1,185*,104,253*,143*,106
CCOc1ccc(N=c2scc(-c3ccccc3)n2CCO)cc1,1.3,-13,50,17,112,90,nt,nt,nt
Cc1cc(Oc2ccc(=O)n(C)n2)nc(=S)[nH]1,1.2,1,-22,5,98,99,nt,nt,nt
CCC(=O)Oc1ccc(NC(=O)c2ccco2)cc1,1.3,2,14,-2,99,103,nt,nt,nt
Clc1cccc(/C=N/Nc2ncnc3ccccc23)c1,4.4*,-67,nt,-33,162*,133,227*,143*,134*
O=C(Cn1cncn1)NCc1cc(F)ccc1F,1,-3,-8,8,102,103,nt,nt,nt
NC(CSCc1cccc(Br)c1)C(=O)O (stereo not drawn),0.9,-1,6,8,100,96,nt,nt,nt
CC(/C=N/NC(=O)c1sc(N)nc1C)=C\c1ccccc1,1.2,-53,75,27,153*,80,146*,113,101
CCO[C@@H]1OC(C(=O)N2CCCCCCC2)=C[C@H](c2cn(C(C)=O)c3ccccc23)[C@H]1CCCO,0.57,8,20,nt,94,nt,nt,nt,nt
CNc1nc(-c2ccc3c(c2)CCN3C(=O)c2ccccc2F)cs1,7.5*,-67,208*,20,159*,85,215*,143*,96
O=C(Nc1ccc(N2CCCCC2)cc1)c1ccc(F)cc1,2.5,-68,113,39,162*,69,216*,130,102
CCn1c(-c2ccccc2)csc1=Nc1ccc(O)cc1,nt,-72,152*,-19,163*,122,172*,114,120*
COc1ccc(CCNC(=S)NC2CCN(Cc3ccccc3)CC2)cc1,1,1,-3,-7,98,107,nt,nt,nt
COc1ccccc1C(=O)Nc1nc(-c2ccc3c(c2)OCCO3)cs1,1,-6,1,28,105,80,nt,nt,nt
CCC(=O)Nc1nc(C)c(-c2csc(Nc3ccccn3)n2)s1,1.3,-64,49,-1,157*,105,161*,119,99
Cc1ccc(NCc2nc3ccccc3n2C)cc1,5.3*,-58,175*,-26,153*,127,183*,133,190*
Cc1ccn2c(c1)nc(=S)n2C(=O)c1ccccc1,1.1,-202,189*,-11,283*,113,518*,185*,138*
COc1cc(C2C(C#N)=C(N)Oc3cc(O)ccc32)cc2c1OCO2 (stereo not drawn),1.1,-7,5,2,105,102,nt,nt,nt
Nc1ccccc1Oc1c(F)c(F)c(Oc2ccccc2N)c(F)c1F,1.2,4,17,10,94,93,nt,nt,nt
Cc1cc2cc(CCNC(=O)c3cccs3)c(=O)[nH]c2cc1C,2,-57,98,-3,151*,103,176*,131,96
Cc1ccc(/C=C2/CCc3c([nH]c4ccccc34)C2=O)cc1,2.5,-68,156*,12,161*,98,188*,141*,114*
O=S(=O)(c1ccc(Cl)s1)N1CCCc2cccc(O)c21,2.7,-24,79,-11,122,110,nt,nt,nt
CN(CC(=O)Nc1ccc(C(N)=O)cc1)CC(=O)Nc1ccccc1Cl,1.4,1,-16,4,99,97,nt,nt,nt
Cn1c(=O)n(C)c2cc(NS(=O)(=O)c3ccc(C(C)(C)C)cc3)ccc21,0.71,15,0,33,85,75,nt,nt,nt
SMILES,NF-kB expr up,STAT1 blocker,APP 5'UTR act,STAT3 blocker,STAT1 act,STAT3 act,STAT1 act conf,NFkB act STAT1ct,STAT3 act 2
O=C(CNc1cccc2ccccc12)N/N=C/C(Br)=C/c1ccccc1,0.78,10,-7,15,91,90,nt,nt,nt
COc1ccc(-c2nn(-c3ccccc3)cc2N)cc1,4*,-68,79,5,165*,96,159*,120,164*
COc1ccccc1NC(CC(=O)c1ccccc1)C(=O)OCC(=O)c1ccc(F)cc1 (stereo not drawn),1.2,-69,89,24,161*,80,185*,127,102
O=C(/C=C/c1ccccc1)Nc1ccc(Cl)cn1,3.2,-60,80,9,156*,100,208*,121,95
Cc1ccc(/C(N)=N/OC(=O)c2ccc(F)cc2)cc1,7.9*,-65,46,14,153*,95,173*,135*,106
Cc1nc2ccc(Nc3ccncc3)cc2s1,1.1,-9,9,8,108,101,nt,nt,nt
CCN(CC)C(=O)CSc1ncnc2sc(-c3ccccc3)cc12,1.6,-12,32,-11,111,111,nt,nt,nt
Cc1ccc2c(c1)-c1nc3ccccc3cc1C2=NC1CCCCC1,3.7*,-80,103,-4,172*,99,201*,131,123*
Cc1cc(C)cc(Nc2ncc3c(n2)CCCC3=O)c1,2.9,-58,163*,31,154*,75,185*,106,107
CN(/N=C/c1ccc2c(c1)OCO2)c1ccccc1,2.2,-61,93,2,155*,101,180*,139*,108
CCOCC(=O)Nc1c(C(=O)Nc2ccc3c(c2)OCCO3)oc2ccccc12,1.4,-60,129,7,155*,100,160*,142*,103
COc1ccc(/C=C(\CC(=O)O)c2nc3ccccc3o2)cc1,0.9,-55,76,-24,151*,120,160*,136*,116*
O=c1oc(Nc2cccc(Cl)c2)nc2ccccc12,2.4,-65,71,8,157*,103,177*,118,157*
